Source: ChEMBL document CHEMBL4392843, “Structure and biological evaluation of new cyclic and acyclic laxaphycin-A type peptides” (Bioorg Med Chem, 2019)
Active and inactive are the calls of the source. No cut-off for these calls is given here. Numbered stars: 1 amine (or outer) side, 2 acyl side, 3 side chain; on linkers, the order of the positions; unused ones are H or OH. Square brackets hold non-standard residues; d marks the D form. Peptide text beside a SMILES is read from it. dβ3hAhp = CCCCC[C@H](CC(=O)[*:2])N[*:1]; d(aIle) = CC[C@H](C)[C@@H](N)C(=O)O; Hyp = O=C(O)[C@@H]1C[C@@H](O)CN1; X1 = C/C=C(/N[*:1])C(=O)[*:2]; hSer = N[C@@H](CCO)C(=O)O

Key:
SH-SY5Y [1] = test: Cytotoxicity against human SH-SY5Y cells assessed as reduction in cell viability measured after 6 hrs by MTT assay; type: cell-based; details: for Cytotoxicity call (toxic / non-toxic): sh-sy5y; for IC50: Homo sapiens, SH-SY5Y, 6 h
Summary of the method: (§1)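 SH-SY5Y cells (ATCC CRL2266) in DMEM/F-12 with 10% FBS, 1% glutamax and penicillin/streptomycin, 37 °C, 5% CO2. Compounds were added to the medium (0.01, 0.05, 0.1 and 1 µM listed) for 24 or 6 h. Cells were then given 500 µg/mL MTT for 1 h and solubilized in 5% SDS, with A595 read. Saponin death-control absorbance was subtracted. IC50 reported with 95% CI and R².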

SH-SY5Y [2] = test: Cytotoxicity against human SH-SY5Y cells assessed as reduction in cell viability measured after 24 hrs by LDH release assay; type: cell-based
Summary of the method: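 SH-SY5Y cells in DMEM/F-12 with 10% FBS at 37 °C, 5% CO2, exposed to compounds in the medium for 24 h. LDH release was measured with a commercial LDH-cytotoxicity kit per its protocol as the viability indicator. IC50 reported with 95% CI and R².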

SH-SY5Y [3] = test: Cytotoxicity against human SH-SY5Y cells assessed as reduction in cell viability measured after 24 hrs by MTT assay; type: cell-based; summary of the method: as §1
SH-SY5Y [4] = test: Effect on cell viability in human SH-SY5Y cells up to 10 uM after 6 hrs by MTT assay; type: cell-based
SH-SY5Y [5] = test: Induction of autophagy in human SH-SY5Y cells assessed as LC3-2/LC3-1 ratio at 10 uM measured after 6 hrs by Western blot analysis (reference value: 2.6 +/- 0.3); type: functional
SH-SY5Y [6] = test: Induction of autophagy in human SH-SY5Y cells assessed as decrease in cytoplasmic p62 levels at 10 uM measured after 6 hrs by Western blot analysis; type: functional; details: in the assay text read “membrane” for “cytoplasmic”
Summary of the method: (§2)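 SH-SY5Y cells were treated with 10 µM for 6 h and lysed in ice-cold hypotonic Tris buffer (pH 7.4) with 1% Triton X-100 and inhibitors. The cytosolic fraction was taken at 3000 rpm; membrane fraction came via nuclear extraction buffer. 20 µg protein was run on 10% SDS-PAGE with chemiluminescent detection. Read-outs were LC3II/LC3I ratio or % of untreated (p-mTOR, p62); three experiments in triplicate, blots run in duplicate.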

SH-SY5Y [7] = test: Effect on mitochondrial membrane potential in human SH-SY5Y cells up to 10 uM measured after 6 hrs by TMRM assay
SH-SY5Y [8] = test: Cytotoxicity against human SH-SY5Y cells assessed as decrease in cell viability at 10 uM measured after 6 to 24 hrs by MTT assay relative to control; type: cell-based
SH-SY5Y [9] = test: Inhibition of reactive oxygen species production in human SH-SY5Y cells up to 10 uM measured after 6 hrs by DCFH-DA dye based fluorescence assay relative to control; type: cell-based; set-up: scale not given: the % may be the effect or the level left
Summary of the method: (§3)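 SH-SY5Y cells were exposed to compounds (6 h; 1 h also run), washed in saline, and loaded with 20 µM DCF-DA for 30 min at 37 °C. They were then held 30 min at room temperature for de-esterification. DCF fluorescence was read at 475 nm excitation and 525 nm emission, expressed as % of diluent-treated controls, with four independent experiments in triplicate.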

SH-SY5Y [10] = test: Induction of autophagy in human SH-SY5Y cells assessed as phosphorylated mTOR level at 10 uM measured after 6 hrs by Western blot analysis (reference value: 100%); type: functional; summary of the method: as §2
SH-SY5Y [11] = test: Effect on cell viability in human SH-SY5Y cells up to 10 uM after 1 hr by MTT assay; type: cell-based
SH-SY5Y [12] = test: Inhibition of reactive oxygen species production in human SH-SY5Y cells up to 10 uM measured after 1 hr by DCFH-DA dye based fluorescence assay; type: cell-based; summary of the method: as §3
SH-SY5Y [13] = test: Induction of autophagy in human SH-SY5Y cells assessed as increase in cytoplasmic p62 levels at 10 uM measured after 6 hrs by Western blot analysis; type: functional, cell-based; summary of the method: as §2
SH-SY5Y [14] = test: Induction of apoptosis in human SH-SY5Y cells assessed as increase in necrotic cells at 10 uM measured after 6 hrs by Annexin V-FITC/propidium iodide staining based flow cytometry; type: cell-based
Summary of the method: (§4)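 SH-SY5Y cells (1×10^6 per well) were treated with 10 µM for 6 h, washed in PBS, and stained with annexin V-FITC/propidium iodide in binding buffer for 15 min. Imaging flow cytometry counted 10000 events. Viable, apoptotic and necrotic populations are given as % of untreated cells, mean ± SEM of three independent experiments in triplicate.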

SH-SY5Y [15] = test: Induction of apoptosis in human SH-SY5Y cells assessed as decrease in viable cells at 10 uM measured after 6 hrs by Annexin V-FITC/propidium iodide staining based flow cytometry; type: cell-based; summary of the method: as §4
SH-SY5Y [16] = test: Induction of apoptosis in human SH-SY5Y cells assessed as increase in apoptotic cells at 10 uM measured after 6 hrs by Annexin V-FITC/propidium iodide staining based flow cytometry; type: cell-based; summary of the method: as §4
SH-SY5Y [17] = test: Induction of autophagy in human SH-SY5Y cells assessed as increase in LC3-2/LC3-1 ratio at 10 uM measured after 6 hrs by Western blot analysis; type: functional, cell-based; summary of the method: as §2
[18] = Homo sapiens, SH-SY5Y, 24 h, read-out: IC50

Row | Structure (SMILES) | Cytotoxicity call (toxic / non-toxic) (SH-SY5Y [1]) | IC50 (SH-SY5Y [2]; sh-sy5y) | IC50 (SH-SY5Y [3]; sh-sy5y) | Activity (SH-SY5Y [4]) | Ratio (SH-SY5Y [5]) | Activity (SH-SY5Y [6]) | Activity (SH-SY5Y [7]) | Activity (SH-SY5Y [8]) | Activity (SH-SY5Y [9]) | Activity (SH-SY5Y [10]) | Activity (SH-SY5Y [11]) | Activity (SH-SY5Y [12]) | Activity (SH-SY5Y [13]) | IC50 (SH-SY5Y [1]) | IC50 (SH-SY5Y [2]; [18]) | Activity (SH-SY5Y [14]) | IC50 (SH-SY5Y [3]; [18]) | Activity (SH-SY5Y [15]) | Activity (SH-SY5Y [16]) | Activity (SH-SY5Y [17])
1 | C/C=C1/NC(=O)[C@H](CCO)NC(=O)C[C@@H](CCCCC)NC(=O)CNC(=O)[C@H](CC(C)C)NC(=O)[C@@H]([C@@H](C)CC)NC(=O)[C@H]([C@@H](C)CC)NC(=O)[C@@H](CC(C)C)NC(=O)[C@@H](Cc2ccccc2)NC(=O)[C@H](CCO)NC(=O)[C@@H]2C[C@@H](O)CN2C1=O [LAXAPHYCIN A] (cyclo(G[dβ3hAhp][hSer][X1][Hyp][hSer][dF][dL]I[d(aIle)]L)) | Non-Toxic | Non-Toxic | Non-Toxic | – | – | – | – | – | – | – | – | – | – | – | – | – | – | – | – | –
2 | C/C=C(/NC(=O)[C@H](CCO)NC(=O)C[C@H](N)CCCCC)C(=O)N1C[C@H](O)C[C@H]1C(=O)N[C@@H](CCO)C(=O)N[C@H](Cc1ccccc1)C(=O)N[C@H](CC(C)C)C(=O)N[C@H](C(=O)N[C@@H](C(=O)N[C@@H](CC(C)C)C(=O)O)[C@@H](C)CC)[C@@H](C)CC | Toxic | Non-Toxic | Toxic | Non-Toxic | 6.7 | Active | Toxic | 50% | 40% | 70.3% | Non-Toxic | Toxic | Active | – | – | – | – | – | – | –
3 | C/C=C1/NC(=O)[C@H](CCO)NC(=O)C[C@@H](CCCCC)NC(=O)CNC(=O)[C@H](CC(C)C)NC(=O)[C@@H](C(C)C)NC(=O)[C@H]([C@@H](C)CC)NC(=O)[C@@H](CC(C)C)NC(=O)[C@@H](Cc2ccccc2)NC(=O)[C@H](CCO)NC(=O)[C@@H]2C[C@@H](O)CN2C1=O | – | – | – | – | 6.4 | Active | Toxic | – | Toxic | 70.7% | Non-Toxic | Toxic | Active | 3.7 µM | 12.4 µM | Non-Toxic | 5.6 µM | Toxic | Non-Toxic | –
4 | C/C=C1/NC(=O)[C@H](CCO)NC(=O)C[C@@H](CCCCC)NC(=O)CNC(=O)[C@H](CC(C)C)NC(=O)[C@@H]([C@@H](C)CC)NC(=O)[C@H](C(C)C)NC(=O)[C@@H](CC(C)C)NC(=O)[C@@H](Cc2ccccc2)NC(=O)[C@H](CCO)NC(=O)[C@@H]2C[C@@H](O)CN2C1=O | – | – | – | – | – | 15.8% | Toxic | – | – | 73.1% | – | – | Active | 1.3 µM | 3.6 µM | Non-Toxic | 0.6 µM | Toxic | Non-Toxic | Active
5 | C/C=C(/NC(=O)[C@H](CCO)NC(=O)C[C@H](N)CCCCC)C(=O)N1C[C@H](O)C[C@H]1C(=O)N[C@@H](CCO)C(=O)N[C@H](Cc1ccccc1)C(=O)N[C@H](CC(C)C)C(=O)N[C@H](C(=O)N[C@@H](C(=O)O)[C@@H](C)CC)[C@@H](C)CC | Non-Toxic | Non-Toxic | Non-Toxic | – | – | – | – | – | – | – | – | – | – | – | – | – | – | – | – | –
